The values that follow come from ChEMBL document CHEMBL1154414, “In vitro and in vivo activities of T-705 against arenavirus and bunyavirus infections” (Antimicrob Agents Chemother, 2007).

Assay [1] relates to Punta Toro virus. Briefly: Antiviral activity against 50 PFU Punta Toro virus Adames infected C57BL/6 mouse assessed as survival at 10 mg/kg, po twice daily for 5 days administered 24 hrs post viral challenge. The arrangement: dose 10 mg/kg. The class given is functional, organism-based. In a few lines:
(§1)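 Groups of 15 mice (25–30 placebo) were inoculated subcutaneously with PTV. Drug in 0.4% carboxymethylcellulose was given by oral gavage twice daily.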

The test system of assay [2] is Pichinde virus. Briefly: Antiviral activity against Pichinde virus An 4763 infected Syrian golden hamster assessed as animals with detectable virus level in serum at 60 mg/kg, po twice daily for 7 days administered 4 hrs before viral-challenge measured on day 7 of viral infection. The class given is functional.
The test system of assay [3] is Punta Toro virus. Briefly: Antiviral activity against 500 PFU Punta Toro virus Adames infected C57BL/6 mouse assessed as animals with detectable virus level in liver at 200 mg/kg, po twice daily administered 4 hrs before viral challenge measured on day 4 of viral infection. The assay is classed as functional. In a few lines:
(§2)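 T-705 was suspended in 0.4% carboxymethylcellulose and given by oral gavage twice daily. Mice were infected subcutaneously with PTV. Five mice per group (10 placebo) were sacrificed on day 3 or 4. Liver homogenate or serum was serially diluted onto triplicate LLC-MK2 monolayers, and CPE was read at 6–8 days. The detection limit was 2.8 log10 CCID50 per 0.1 g liver or 0.1 ml serum.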

The subject of assay [4] is Pichinde virus. As to the kind of experiment: Antiviral activity against Pichinde virus An 4763 infected Syrian golden hamster assessed as animals with detectable virus level in liver at 15 mg/kg, po twice daily for 7 days administered 4 hrs before viral-challenge measured on day 7 of viral infection. The class given is functional.
In assay [5] the test system is Punta Toro virus. As to the kind of experiment: Antiviral activity against 500 PFU Punta Toro virus Adames infected C57BL/6 mouse assessed as animals with detectable virus level in serum at 5 mg/kg, po twice daily administered 4 hrs before viral challenge measured on day 3 of viral infection. The class given is functional. The procedure, abridged: as §2
The test system of assay [6] is Enterovirus. Briefly: Antiviral activity against Rhinovirus. The class given is functional, organism-based.
For assay [7], the system named is Punta Toro virus. As to the kind of experiment: Antiviral activity against 500 PFU Punta Toro virus Adames infected C57BL/6 mouse assessed as animals with detectable virus level in serum at 30 mg/kg, po twice daily administered 4 hrs before viral challenge measured on day 3 of viral infection. The class given is functional. The procedure, abridged: as §2
For assay [8], the system named is Punta Toro virus. As to the kind of experiment: Antiviral activity against 500 PFU Punta Toro virus Adames infected C57BL/6 mouse assessed as mean day of death at 100 mg/kg, po twice daily for 5 days administered 4 hrs before viral challenge. The assay is classed as functional. In a few lines: as §1
For assay [9], the system named is Punta Toro virus. Briefly: Antiviral activity against 500 PFU Punta Toro virus Adames infected C57BL/6 mouse assessed as mean viral titer per 0.1 g of liver at 100 mg/kg, po administered 4 hrs before viral challenge measured on day 4 of viral infection. The assay is classed as functional. The procedure, abridged:
(§3)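 Mice were infected subcutaneously with PTV and dosed by oral gavage twice daily; 5 per group (10 placebo) were killed on day 3 or 4. Liver homogenate or serum was serially diluted onto triplicate LLC-MK2 monolayers, and CPE was read 6–8 days later. 50% endpoints gave log10 CCID50 per 0.1 g liver or 0.1 ml serum. Detection range was 2.8–9.5; undetectable samples were assigned <2.8.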

For assay [10], the system named is Punta Toro virus. Briefly: Antiviral activity against 5000 PFU Punta Toro virus Adames infected C57BL/6 mouse assessed as survival at 10 mg/kg, po twice daily for 5 days administered 24 hrs post viral challenge. The class given is functional. In a few lines: (§4)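 PTV was inoculated subcutaneously into mice in groups of 15 (25–30 placebo). Dosing was by oral gavage twice daily for 5–7 days, with T-705 suspended in 0.4% CMC and ribavirin in saline. Remaining animals were observed 21–28 days for survival and day of death. Test doses had first been checked for tolerance in uninfected animals.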

The test system of assay [11] is Punta Toro virus. Briefly: Antiviral activity against 500 PFU Punta Toro virus Adames infected C57BL/6 mouse assessed as inhibition of liver damage at 75 mg/kg/day, po twice daily administered 4 hrs before viral challenge measured on day 3 of viral infection. The assay is classed as functional, organism-based. In a few lines: (§5)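 Mice were infected with PTV subcutaneously and dosed by oral gavage twice daily (0.4% CMC vehicle). Five animals per group (10 placebo) were sacrificed on day 3 or 4. Livers were scored 0–4 for hepatic icterus, where 0 is normal and 4 is maximal yellow coloration.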

Assay [12] relates to Pichinde virus. As to the kind of experiment: Antiviral activity against Pichinde virus An 4763 assessed as reduction of 1 log10 unit viral titer yields after 7 to 8 days. The class given is functional.
The test system of assay [13] is Punta Toro virus. As to the kind of experiment: Antiviral activity against 500 PFU Punta Toro virus Adames infected C57BL/6 mouse assessed as survival at 50 mg/kg, po twice daily for 5 days administered 4 hrs before viral challenge. Also noted: dose 50 mg/kg. The assay is classed as functional, organism-based. In a few lines:
as §4

Assay [14] concerns Pichinde virus. Briefly: Antiviral activity against Pichinde virus An 4763 infected Syrian golden hamster assessed as […] survival administered po twice daily for 7 days administered 4 hrs before viral-challenge. The class given is functional, organism-based.
Assay [15] relates to Punta Toro virus. Briefly: Antiviral activity against 500 PFU Punta Toro virus Adames infected C57BL/6 mouse assessed as mean day of death at 50 mg/kg, po twice daily for 5 days administered 4 hrs before viral challenge. The class given is functional. The procedure, abridged: as §1
The subject of assay [16] is Punta Toro virus. Briefly: Antiviral activity against Punta Toro virus Adames assessed as reduction of 1 log10 unit viral titer yields after 3 to 5 days. The assay is classed as functional.
In assay [17] the test system is Rift Valley fever virus. As to the kind of experiment: Antiviral activity against Rift Valley fever virus MP-12 assessed as reduction of 1 log10 unit viral titer yields after 3 to 5 days. The class given is functional.
Assay [18] concerns Punta Toro virus. Briefly: Antiviral activity against 500 PFU Punta Toro virus Adames infected C57BL/6 mouse assessed as mean viral titer per 0.1 mL of serum at 200 mg/kg, po twice daily administered 4 hrs before viral challenge measured on day 4 of viral infection. The class given is functional. In a few lines:
as §3

Assay [19] concerns Pichinde virus. As to the kind of experiment: Antiviral activity against Pichinde virus An 4763 infected Syrian golden hamster assessed as mean serum ALT levels at 15 mg/kg, po twice daily for 7 days administered 4 hrs before viral-challenge measured on day 7 of viral infection. The assay is classed as functional.
The subject of assay [20] is Punta Toro virus. As to the kind of experiment: Antiviral activity against 500 PFU Punta Toro virus Adames infected C57BL/6 mouse assessed as inhibition of liver damage at 200 mg/kg, po twice daily administered 4 hrs before viral challenge measured on day 4 of viral infection. The class given is functional, organism-based. The arrangement: dose 200 mg/kg. The procedure, abridged:
as §5

In assay [21] the test system is Punta Toro virus. As to the kind of experiment: Antiviral activity against 500 PFU Punta Toro virus Adames infected C57BL/6 mouse assessed as animals with detectable virus level in serum at 200 mg/kg, po twice daily administered 4 hrs before viral challenge measured on day 4 of viral infection. The assay is classed as functional. In a few lines: as §2
Assay [22] has as its system Punta Toro virus. As to the kind of experiment: Antiviral activity against 500 PFU Punta Toro virus Adames infected C57BL/6 mouse assessed as animals with detectable virus level in liver at 5 mg/kg, po twice daily administered 4 hrs before viral challenge measured on day 3 of viral infection. The assay is classed as functional. In a few lines: as §2
The test system of assay [23] is Punta Toro virus. As to the kind of experiment: Antiviral activity against 5000 PFU Punta Toro virus Adames infected C57BL/6 mouse assessed as survival at 30 mg/kg, po twice daily for 5 days 24 hrs post viral challenge. The assay is classed as functional. The procedure, abridged:
as §4

For assay [24], the system named is Punta Toro virus. As to the kind of experiment: Antiviral activity against Punta Toro virus Adames infected Syrian golden hamster assessed as mean day of death at 15 mg/kg, po twice daily for 6 days administered 4 hrs before viral challenge. The assay is classed as functional.
Assay [25] relates to Pichinde virus. As to the kind of experiment: Antiviral activity against Pichinde virus An 4763 infected Syrian golden hamster assessed as animals with detectable virus level in serum at 30 mg/kg, po twice daily for 7 days administered 4 hrs before viral-challenge measured on day 7 of viral infection. The assay is classed as functional.
The subject of assay [26] is Pichinde virus. As to the kind of experiment: Antiviral activity against Pichinde virus An 4763 infected Syrian golden hamster assessed as animals with detectable virus level in liver at 60 mg/kg, po twice daily for 7 days administered 4 hrs before viral-challenge measured on day 7 of viral infection. The class given is functional.
The test system of assay [27] is Punta Toro virus. Briefly: Antiviral activity against 500 PFU Punta Toro virus Adames infected C57BL/6 mouse assessed as animals with detectable virus level in serum at 75 mg/kg, po twice daily administered 4 hrs before viral challenge measured on day 4 of viral infection. The class given is functional. The procedure, abridged:
as §2

Active and inactive are the calls of the source. The calls are words filed in the database; no cut-off is given here.

For the compound `NC(=O)c1nc(F)cnc1O` [FAVIPIRAVIR], the outcome in assay [1] was inactive. Also, the Activity in assay [2] is 0%; in [3] it was 0%; in assay [4], 100%; in [5], 100%; in assay [7], 80%; in [8] it was over 21 days. The Activity result was “Dose-dependent effect” in assay [14]; over 21 days in assay [15]; 1220 IU/L in assay [19]; 0% in assay [21]; 0% in assay [22]; 90% in [23]. In addition, the Activity in assay [24] stood at 5.4 days; in [25] it was 80%; in assay [26], 0%. Moreover, the EC50 in [6] worked out at 146 µM. For the same compound, the log10CCID50 in assay [9] and in assay [18] was under 2.8 each time. Moreover, the survival at 10 mg/kg in [10] stood at 40%. Besides, the outcome in assay [11], in [13] and in [20] was Active. The 90% effect concentration (EC90) in assay [12] was determined as 19 µM; in [16], 20 µM; in assay [17], 6 µM.
Consider `NC(=O)c1ncn([C@@H]2O[C@H](CO)[C@@H](O)[C@H]2O)n1` [RIBAVIRIN], for which the Activity in [27] was determined as 20%.

One may read the EC50 as the concentration at which the effect is half-maximal. High values mean weaker potency, low ones greater potency. Broadly, the EC90 is the concentration needed for an effect of 90%.
